From PubChem BioAssay AID588777 (Broad Institute, 2011)
The source made the active and inactive calls.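 Rule for the calls: active = compound whose fitted half-maximal concentration, rising or falling, is at most ten times its top tested dose; inconclusive = flat fit showing 30 to 70% decrease, or bad fit; inactive = the rest.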

Molecular target: Scavenger receptor class B member 1 (Mus musculus) (UniProt Q61009)
Experiment: modulators of HDL binding to SR-BI, dose response, orthogonal assay for SR-BI HDL uptake inhibitor project, ldlA[mSR-BI] cells, Alexa488-HDL, powder samples (AID 588777)
Settings: Alexa488-HDL binding fluorescence, 3 h
Outline: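 System: ldlA[mSR-BI] cells. Reagent: 10 µg/mL Alexa488-HDL. Doses: test compounds across a multi-point dose series. Timing: 3 h cell exposure to HDL and compounds at 37 °C. Signal: bottom-read Alexa488 fluorescence.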

Scavenger receptor class B member 1 (Mus musculus), sequence (Q61009 whole entry, looked up): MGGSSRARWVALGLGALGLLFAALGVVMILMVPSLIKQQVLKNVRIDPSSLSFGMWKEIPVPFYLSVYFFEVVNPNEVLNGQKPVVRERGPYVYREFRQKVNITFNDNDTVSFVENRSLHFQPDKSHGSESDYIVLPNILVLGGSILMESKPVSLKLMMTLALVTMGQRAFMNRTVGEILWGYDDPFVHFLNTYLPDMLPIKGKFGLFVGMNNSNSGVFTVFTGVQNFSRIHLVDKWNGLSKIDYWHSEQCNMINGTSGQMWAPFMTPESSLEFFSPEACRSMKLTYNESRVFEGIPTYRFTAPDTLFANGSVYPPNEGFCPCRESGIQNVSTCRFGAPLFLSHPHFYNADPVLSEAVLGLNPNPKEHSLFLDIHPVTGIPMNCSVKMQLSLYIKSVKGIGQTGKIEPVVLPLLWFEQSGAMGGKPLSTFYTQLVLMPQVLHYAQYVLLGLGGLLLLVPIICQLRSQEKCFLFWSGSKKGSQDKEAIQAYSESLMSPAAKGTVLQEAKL

| SMILES | AC50 | further results |
| --- | --- | --- |
| C[C@@H]1CN([C@H](C)CO)C(=O)c2cc(NC(=O)Cc3cn(C)c4ccccc34)ccc2O[C@H]1CN(C)S(=O)(=O)c1ccccc1 | 8.36 µM | – |
| CC(OC(=O)c1cccc(NS(C)(=O)=O)c1)C(=O)Nc1ccc(N2CCOCC2)cc1 (stereo not drawn) | 4.47 µM | – |
| CC(C)OCCCNC(=O)c1ccc(C2SCC(=O)N2Cc2ccco2)cc1 (stereo not drawn) | 16.5 µM | – |
| C[C@H](CO)N1C[C@H](C)[C@H](CN(C)S(=O)(=O)c2ccc(F)cc2)Oc2ccc(NS(C)(=O)=O)cc2C1=O | 21 µM | – |
| CC(C)(C)NC(=O)N1CCN(c2ncccc2C(F)(F)F)CC1 | 7.61 µM | – |
| O=C(Nc1ccc(-c2nc3ccc(NC(=O)c4ccccc4)cc3[nH]2)cc1)c1ccccc1 | 0.328 µM | – |
| O=C(Nc1ccc(-c2nc3cc(NC(=O)c4ccccc4Cl)ccc3o2)cc1)c1ccccc1Cl | 0.0819 µM | – |
| Cc1cc(C)n(CC(=O)NC2CCCc3c2cnn3-c2ccc(C)c(C)c2)n1 (stereo not drawn) | 0.0494 µM | – |
| O=C(Nc1ccccc1)c1ccccc1NS(=O)(=O)c1ccc(Cl)cc1 | – | activity change, either direction (at 35 µM (top of the series)): inactive |
| COC(=O)c1cn(C(=O)c2cccc3ccccc23)c2ccccc12 | 23 µM | – |
| O=C(Nc1ccc(Cl)cc1C(=O)c1ccc(Cl)cc1)c1cc(Br)ccc1NS(=O)(=O)c1ccc(Cl)cc1 | 21.7 µM | – |
| Cc1cc(C)c2c(c1)NC(c1cc3c(cc1Br)OCO3)C1CC=CC21 (stereo not drawn) | 8.25 µM | – |
| C[C@H]1CN([C@@H](C)CO)C(=O)c2cccc(NC(=O)Nc3ccccc3)c2O[C@@H]1CN(C)Cc1ccc(C(F)(F)F)cc1 | 19.4 µM | – |
| CCOC(=O)Nc1cccc(NC(=O)c2cc(OC)cc(OC)c2)c1 | 2.27 µM | – |
| CCC(=O)N1CCc2cc(-c3csc(NC(=O)c4ccco4)n3)ccc21 | – | activity change, either direction (at 35 µM (top of the series)): inactive |
| C[C@@H]1CN([C@H](C)CO)C(=O)c2cc(NC(=O)Cc3cn(C)c4ccccc34)ccc2O[C@@H]1CN(C)S(=O)(=O)c1ccc(F)cc1 | 21.5 µM | – |
| Cc1cc(C(=O)C(C)OC(=O)C2=NNC(=O)CC2)c(C)n1-c1ccc(OC(F)F)cc1 (stereo not drawn) | 7.45 µM | – |
| C[C@H]1CN([C@@H](C)CO)C(=O)c2cccc(NC(=O)Nc3ccccc3)c2O[C@@H]1CN(C)Cc1ccc(Cl)c(Cl)c1 | 1.79 µM | – |
| CC(C)NC(=O)Nc1cccc2c1O[C@H](CN(C)Cc1ccc(Cl)c(Cl)c1)[C@@H](C)CN([C@@H](C)CO)C2=O | 9.96 µM | – |
| C[C@H]1CN([C@@H](C)CO)C(=O)c2cccc(NC(=O)Nc3ccccc3)c2O[C@@H]1CN(C)S(C)(=O)=O | – | activity change, either direction (at 35 µM (top of the series)): inactive |

| SMILES | AC50 | further results |
| --- | --- | --- |
| O=C(Nc1ccc(-c2nc3ccc(NC(=O)c4ccccc4[N+](=O)[O-])cc3[nH]2)cc1)c1ccccc1[N+](=O)[O-] | 0.0549 µM | – |
| C[C@H](CO)N1C[C@H](C)[C@H](CN(C)S(=O)(=O)c2ccc(F)cc2)Oc2ccc(NC(=O)Cc3cn(C)c4ccccc34)cc2C1=O | 30.9 µM | – |
| COc1ccc(-c2nnn(CC(=O)N(C3CCCCC3)C(C)C(=O)NC3CCCC3)n2)cc1OC (stereo not drawn) | 0.422 µM | – |
| Cc1cc(SC(C)C(=O)Nc2ncc(Cl)cc2Cl)nc2ccccc12 (stereo not drawn) | 6.84 µM | – |
| COc1cccc(-c2csc(N3CCN(C(=S)Nc4cccc(Cl)c4)CC3)n2)c1 | 12 µM | – |
| C[C@H]1CN([C@@H](C)CO)C(=O)c2cccc(NC(=O)Nc3ccc(F)cc3)c2O[C@@H]1CN(C)Cc1ccc(Cl)c(Cl)c1 | 0.533 µM | – |
| O=C(Nc1cc(Cl)ccc1Cl)c1cc(Cl)ccc1NS(=O)(=O)c1ccc(Cl)c([N+](=O)[O-])c1 | – | activity change, either direction (at 35 µM (top of the series)): inactive |
| Cc1ccccc1NC(=O)NCC1CCN(c2ccc(S(=O)(=O)N3CCOCC3)cc2)CC1 | 3.98 µM | – |
| COc1ccc(OC)c(CCNC(=O)c2ccc3c(c2)N(Cc2ccc(F)cc2)CCS3)c1 | 6.52 µM | – |
| C[C@H]1CN([C@@H](C)CO)C(=O)c2cccc(NS(C)(=O)=O)c2O[C@@H]1CN(C)Cc1ccc(Cl)c(Cl)c1 | – | activity change, either direction (at 35 µM (top of the series)): inactive |
| C[C@H]1CN([C@@H](C)CO)C(=O)c2cc(NC(=O)Cc3cn(C)c4ccccc34)ccc2O[C@H]1CN(C)S(=O)(=O)c1ccc(F)cc1 | 25.4 µM | – |
| N#Cc1sc2nc(C3CC3)cc(-c3ccc(Cl)cc3)c2c1N | 20.1 µM | – |
| C[C@@H]1CN([C@@H](C)CO)C(=O)c2cc(NC(=O)Cc3cn(C)c4ccccc34)ccc2O[C@@H]1CN(C)S(=O)(=O)c1ccc(F)cc1 | 22.8 µM | – |
| CCOC(=O)N1CCC(NC(=O)c2ccc3c(c2)N(Cc2ccc(F)cc2)CCS3)CC1 | 2.4 µM | – |
| CCc1cc2cc3c(cc2nc1SCC(=O)OC(C)C)OCO3 | 1.48 µM | – |
| C[C@@H]1CN([C@@H](C)CO)C(=O)c2cc(NC(=O)Cc3cn(C)c4ccccc34)ccc2O[C@H]1CN(C)S(=O)(=O)c1ccc(F)cc1 | 10.2 µM | – |
| O=C(Nc1cc(Cl)ccc1Cl)c1cc(Br)ccc1NS(=O)(=O)c1ccc(Cl)c([N+](=O)[O-])c1 | 4.23 µM | – |
| C[C@@H]1CN([C@H](C)CO)C(=O)c2cc(NC(=O)Cc3cn(C)c4ccccc34)ccc2O[C@H]1CN(C)S(C)(=O)=O | 25 µM | – |
| Nc1ccc(C(=O)Nc2ccc(-c3nc4ccc(NC(=O)c5ccc(N)cc5)cc4[nH]3)cc2)cc1 | 4.55 µM | – |
| C[C@H](CO)N1C[C@H](C)[C@@H](CN(C)S(=O)(=O)c2ccc(F)cc2)Oc2ccc(NC(=O)Cc3cn(C)c4ccccc34)cc2C1=O | – | activity change, either direction (at 11 µM (top of the series)): inactive |

| SMILES | AC50 | further results |
| --- | --- | --- |
| C[C@H]1CN([C@@H](C)CO)C(=O)c2cc(NC(=O)Nc3ccccc3)ccc2O[C@@H]1CN(C)Cc1ccc(Cl)c(Cl)c1 | – | activity change, either direction (at 35 µM (top of the series)): inactive |
| C[C@@H]1CN([C@H](C)CO)C(=O)c2cc(NC(=O)Cc3cn(C)c4ccccc34)ccc2O[C@H]1CN(C)S(=O)(=O)c1ccc(Cl)cc1 | 0.168 µM | – |
| C[C@@H]1CN([C@H](C)CO)C(=O)c2cc(NC(=O)Cc3cn(C)c4ccccc34)ccc2O[C@H]1CN(C)S(=O)(=O)c1ccc(F)cc1 | 2.06 µM | – |
| O=C(Nc1cccc(NC(=O)c2cc([N+](=O)[O-])ccc2Cl)n1)c1cc([N+](=O)[O-])ccc1Cl | 5.11 µM | – |
| CCc1sc(N2C(=O)C3C4CCC(C4=C(C)C)C3C2=O)nc1-c1ccccc1 (stereo not drawn) | 0.441 µM | – |
| O=C(Nc1ccc(-c2nc3ccc(NC(=O)c4ccc(Cl)cc4)cc3[nH]2)cc1)c1ccc(Cl)cc1 | – | activity change, either direction (at 35 µM (top of the series)): inactive |
| C[C@H](CO)N1C[C@H](C)[C@H](CN(C)S(=O)(=O)c2ccc(F)cc2)Oc2ccc(NC(=O)CCC(F)(F)F)cc2C1=O | – | activity change, either direction (at 35 µM (top of the series)): inactive |
| O=C(Nc1ccc(-c2nc3cc(NC(=O)c4ccc(NC(=O)c5cccc6ccccc56)cc4)ccc3[nH]2)cc1)c1ccc(NC(=O)c2cccc3ccccc23)cc1 | < 0.015 µM | – |
| C[C@H]1CN([C@@H](C)CO)C(=O)c2cccc(NC(=O)Nc3ccccc3)c2O[C@@H]1CN(C)Cc1ccccc1 | 13.8 µM | – |
| CCOc1ccccc1/C=C/c1onc(C)c1S(=O)(=O)N1CCC(C(=O)NC(C)(C)C)CC1 | 11.3 µM | – |
| C[C@@H]1CN([C@H](C)CO)C(=O)c2cc(NC(=O)Cc3cn(C)c4ccccc34)ccc2O[C@H]1CN(C)C(=O)Nc1ccc(F)cc1 | 1.93 µM | – |
| O=C(Nc1ccc(-c2nc3cc(NC(=O)c4ccccc4[N+](=O)[O-])ccc3o2)cc1)c1ccccc1[N+](=O)[O-] | – | activity change, either direction (at 35 µM (top of the series)): inactive |
| COc1ccc([C@H]2CC(=O)C=C(c3cccc4c3sc3ccccc34)C2)cc1OC | 2.28 µM | – |
| O=C(Nc1cc(C(F)(F)F)ccc1Cl)c1ccccc1NS(=O)(=O)c1ccc(Cl)cc1 | – | activity change, either direction (at 35 µM (top of the series)): inactive |
| Cc1ccc(-c2nnc(N3CCC(C)CC3)c3ccccc23)cc1C | 5.54 µM | – |
| CCOc1ccc(NC(=O)CN2CCN(CC(=O)Nc3cc(OC)cc(OC)c3)CC2)cc1 | 0.128 µM | – |
| CCn1c(COc2c(C)cccc2C)nnc1SCC(=O)N1CCN(c2ccccc2)CC1 | 5.89 µM | – |
| Cc1ccc2oc(-c3cccc(NC(=O)c4cc(-n5cnnc5)ccc4Cl)c3)nc2c1 | – | activity change, either direction (at 68 µM (top of the series)): inactive |
